Reference: ChEMBL document CHEMBL1255404, “Spread of OXA-48-encoding plasmid in Turkey and beyond” (2010)
Converted amounts (≈) assume the structure as drawn.

Columns and labels:
Type in all cases: functional
Klebsiella pneumoniae [1] = assay: Antimicrobial activity against Klebsiella pneumoniae isolate KpBEL expressing beta-lactamase OXA-48 by Etest method
How it was run: (§1)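 MICs of β-lactams read from Etest strips. The test organisms are carbapenem-resistant, OXA-48-positive clinical Enterobacteriaceae isolates recovered from Turkey, Lebanon, Egypt, France and Belgium.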

Escherichia coli [2] = assay: Antimicrobial activity against Escherichia coli isolate J53 harboring p3A containing beta-lactamase OXA-48 located within transposon Tn1999 by Etest method
How it was run: (§2)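 β-Lactam MICs read with Etest strips. Strains are E. coli J53 recipient and J53 transconjugants carrying OXA-48-positive plasmids recovered from clinical enterobacterial isolates.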

Providencia rettgeri = assay: Antimicrobial activity against Providencia rettgeri isolate expressing beta-lactamase OXA-48 and TEM-101 by Etest method
Citrobacter freundii = assay: Antimicrobial activity against Citrobacter freundii isolate expressing beta-lactamase OXA-48 by Etest method
Escherichia coli [3] = assay: Antimicrobial activity against Escherichia coli isolate J53 harboring pCF containing beta-lactamase OXA-48 located within transposon Tn1999 by Etest method; how it was run: as §2
Klebsiella pneumoniae [4] = assay: Antimicrobial activity against Klebsiella pneumoniae isolate KpL expressing beta-lactamase OXA-48 by Etest method
Klebsiella pneumoniae [5] = assay: Antimicrobial activity against Klebsiella pneumoniae isolate KpI-1 expressing beta-lactamase OXA-48 and CTX-M-15 by Etest method
Escherichia coli [6] = assay: Antimicrobial activity against Escherichia coli isolate TOP10 by Etest method
How it was run: (§3)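 β-Lactam MICs read with Etest strips. Strains are E. coli TOP10 host and TOP10 transformants made with plasmid DNA extract when conjugation failed. Transformants were selected on LB agar with ticarcillin 50 μg/ml.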

Klebsiella pneumoniae [7] = assay: Antimicrobial activity against Klebsiella pneumoniae isolate Kp5A expressing beta-lactamase OXA-48 and SHV-5 by Etest method
Escherichia coli [8] = assay: Antimicrobial activity against Escherichia coli isolate J53 harboring pI-2 containing beta-lactamase OXA-48 located within transposon Tn1999.2 by Etest method; how it was run: as §2
Escherichia coli [9] = assay: Antimicrobial activity against Escherichia coli isolate A expressing beta-lactamase OXA-48 and TEM-150 by Etest method
Escherichia coli [10] = assay: Antimicrobial activity against Escherichia coli isolate J53 harboring pI-1 containing beta-lactamase OXA-48 located within transposon Tn1999.2 by Etest method; how it was run: as §2
Enterobacter cloacae [11] = assay: Antimicrobial activity against Enterobacter cloacae isolate 1 expressing beta-lactamase OXA-48 and SHV-5 by Etest method
Escherichia coli [12] = assay: Antimicrobial activity against Escherichia coli isolate J53 harboring p6A containing beta-lactamase OXA-48 located within transposon Tn1999 by Etest method; how it was run: as §2
Klebsiella pneumoniae [13] = assay: Antimicrobial activity against Klebsiella pneumoniae isolate Kp6A expressing beta-lactamase OXA-48 and TEM-150 by Etest method
Escherichia coli [14] = assay: Antimicrobial activity against Escherichia coli isolate J53 harboring pE containing beta-lactamase OXA-48 located within transposon Tn1999.2 by Etest method; how it was run: as §2
Escherichia coli [15] = assay: Antimicrobial activity against Escherichia coli isolate J53 harboring pA-1 containing beta-lactamase OXA-48 located within transposon Tn1999 by Etest method; how it was run: as §2
Escherichia coli [16] = assay: Antimicrobial activity against Escherichia coli isolate J53 harboring pEnc2 containing beta-lactamase OXA-48 located within transposon Tn1999 by Etest method; how it was run: as §2
Klebsiella pneumoniae [17] = assay: Antimicrobial activity against Klebsiella pneumoniae isolate Kp11978 expressing beta-lactamase OXA-48, SHV-2a and TEM-1 by Etest method
Escherichia coli [18] = assay: Antimicrobial activity against Escherichia coli isolate J53 harboring p7A containing beta-lactamase OXA-48 located within transposon Tn1999 by Etest method; how it was run: as §2
Escherichia coli [19] = assay: Antimicrobial activity against Escherichia coli isolate J53 harboring pBEL containing beta-lactamase OXA-48 located within transposon Tn1999.2 by Etest method; how it was run: as §2
Escherichia coli [20] = assay: Antimicrobial activity against Escherichia coli isolate TOP10 harboring pBIC containing beta-lactamase OXA-48 located within transposon Tn1999.2 by Etest method; how it was run: as §3
Escherichia coli [21] = assay: Antimicrobial activity against Escherichia coli isolate J53 harboring pEnc1 containing beta-lactamase OXA-48 located within transposon Tn1999 by Etest method; how it was run: as §2
Klebsiella pneumoniae [22] = assay: Antimicrobial activity against Klebsiella pneumoniae isolate KpE expressing beta-lactamase OXA-48 and CTX-M-15 by Etest method
Klebsiella pneumoniae [23] = assay: Antimicrobial activity against Klebsiella pneumoniae isolate KpB expressing OXA-48 and CTX-M-15 by Etest method
Escherichia coli [24] = assay: Antimicrobial activity against Escherichia coli isolate J53 by Etest method; how it was run: as §2
Escherichia coli [25] = assay: Antimicrobial activity against Escherichia coli isolate J53 harboring p5A containing beta-lactamase OXA-48 located within transposon Tn1999 by Etest method; how it was run: as §2
Klebsiella pneumoniae [26] = assay: Antimicrobial activity against Klebsiella pneumoniae isolate Kp3A expressing beta-lactamase OXA-48 by Etest method; how it was run: as §1
Escherichia coli [27] = assay: Antimicrobial activity against Escherichia coli isolate J53 harboring pBb containing beta-lactamase OXA-48 located within transposon Tn1999.2 by Etest method; how it was run: as §2
Enterobacter cloacae [28] = assay: Antimicrobial activity against Enterobacter cloacae isolate 2 expressing beta-lactamase OXA-48 and SHV-5 by Etest method
Escherichia coli [29] = assay: Antimicrobial activity against Escherichia coli isolate J53 harboring pEcA containing beta-lactamase OXA-48 located within transposon Tn1999.2 by Etest method; how it was run: as §2
Klebsiella pneumoniae [30] = assay: Antimicrobial activity against Klebsiella pneumoniae isolate Kp7A expressing beta-lactamase OXA-48 by Etest method; how it was run: as §1
Klebsiella pneumoniae [31] = assay: Antimicrobial activity against Klebsiella pneumoniae isolate KpI-2 expressing beta-lactamase OXA-48 and CTX-M-15 by Etest method
Klebsiella pneumoniae [32] = assay: Antimicrobial activity against Klebsiella pneumoniae isolate KpBIC expressing beta-lactamase OXA-48 by Etest method; how it was run: as §1
Klebsiella pneumoniae [33] = assay: Antimicrobial activity against Klebsiella pneumoniae isolate Kp4A expressing beta-lactamase OXA-48 and CTX-M-15 by Etest method
Escherichia coli [34] = assay: Antimicrobial activity against Escherichia coli isolate TOP10 harboring pPR containing beta-lactamase and TEM-101 by Etest method; how it was run: as §3
Escherichia coli [35] = assay: Antimicrobial activity against Escherichia coli isolate J53 harboring pL containing beta-lactamase OXA-48 located within transposon Tn1999.2 by Etest method; how it was run: as §2
Escherichia coli [36] = assay: Antimicrobial activity against Escherichia coli isolate J53 harboring p4A containing beta-lactamase OXA-48 located within transposon Tn1999 by Etest method; how it was run: as §2

Row | Structure (SMILES) | MIC (Klebsiella pneumoniae [1]) | MIC (Escherichia coli [2]) | MIC (Escherichia coli [3]) | MIC (Klebsiella pneumoniae [4]) | MIC (Escherichia coli [8]) | MIC (Escherichia coli [10]) | MIC (Escherichia coli [12]) | MIC (Escherichia coli [14]) | MIC (Escherichia coli [16]) | MIC (Escherichia coli [18]) | MIC (Escherichia coli [19]) | MIC (Escherichia coli [25]) | MIC (Klebsiella pneumoniae [26]) | MIC (Escherichia coli [27]) | MIC (Escherichia coli [29]) | MIC (Klebsiella pneumoniae [30]) | MIC (Klebsiella pneumoniae [32]) | MIC (Escherichia coli [34]) | MIC (Escherichia coli [35]) | MIC (Escherichia coli [36]) | also measured
1 | C[C@@H](O)[C@H]1C(=O)N2C(C(=O)O)=C(S[C@@H]3CN[C@H](C(=O)Nc4cccc(C(=O)O)c4)C3)[C@H](C)[C@H]12 | 4 µg/mL (≈ 8.41 µM) | 0.25 µg/mL (≈ 0.526 µM) | 0.25 µg/mL (≈ 0.526 µM) | > 16 µg/mL | 0.25 µg/mL (≈ 0.526 µM) | 0.25 µg/mL (≈ 0.526 µM) | 0.12 µg/mL (≈ 0.252 µM) | 3 µg/mL (≈ 6.31 µM) | 0.19 µg/mL (≈ 0.4 µM) | 0.19 µg/mL (≈ 0.4 µM) | 2 µg/mL (≈ 4.21 µM) | 0.12 µg/mL (≈ 0.252 µM) | > 32 µg/mL | 0.25 µg/mL (≈ 0.526 µM) | 0.25 µg/mL (≈ 0.526 µM) | > 32 µg/mL | 2 µg/mL (≈ 4.21 µM) | 0.75 µg/mL (≈ 1.58 µM) | 4 µg/mL (≈ 8.41 µM) | 0.12 µg/mL (≈ 0.252 µM) | MIC (Providencia rettgeri): > 32 µg/mL; MIC (Citrobacter freundii): > 32 µg/mL; MIC (Klebsiella pneumoniae [5]): 24 µg/mL (≈ 50.5 µM); MIC (Escherichia coli [6]): 0.06 µg/mL (≈ 0.126 µM); MIC (Klebsiella pneumoniae [7]): > 32 µg/mL; MIC (Escherichia coli [9]): > 32 µg/mL; MIC (Enterobacter cloacae [11]): 0.5 µg/mL (≈ 1.05 µM); MIC (Klebsiella pneumoniae [13]): > 32 µg/mL; MIC (Escherichia coli [15]): 0.19 µg/mL (≈ 0.4 µM); MIC (Klebsiella pneumoniae [17]): 64 µg/mL (≈ 135 µM); MIC (Escherichia coli [20]): 0.5 µg/mL (≈ 1.05 µM); MIC (Escherichia coli [21]): 0.125 µg/mL (≈ 0.263 µM); MIC (Klebsiella pneumoniae [22]): 3 µg/mL (≈ 6.31 µM); MIC (Klebsiella pneumoniae [23]): > 32 µg/mL; MIC (Escherichia coli [24]): 0.06 µg/mL (≈ 0.126 µM); MIC (Enterobacter cloacae [28]): 0.75 µg/mL (≈ 1.58 µM); MIC (Klebsiella pneumoniae [31]): 24 µg/mL (≈ 50.5 µM); MIC (Klebsiella pneumoniae [33]): > 32 µg/mL
2 | CO/N=C(\C(=O)N[C@@H]1C(=O)N2C(C(=O)[O-])=C(C[N+]3(C)CCCC3)CS[C@H]12)c1csc(N)n1 | 0.12 µg/mL (≈ 0.25 µM) | – | 0.12 µg/mL (≈ 0.25 µM) | 0.12 µg/mL (≈ 0.25 µM) | 0.12 µg/mL (≈ 0.25 µM) | 0.12 µg/mL (≈ 0.25 µM) | 0.12 µg/mL (≈ 0.25 µM) | 0.12 µg/mL (≈ 0.25 µM) | – | 0.5 µg/mL (≈ 1.04 µM) | 0.12 µg/mL (≈ 0.25 µM) | 0.12 µg/mL (≈ 0.25 µM) | 0.5 µg/mL (≈ 1.04 µM) | < 0.5 µg/mL | 0.12 µg/mL (≈ 0.25 µM) | 0.5 µg/mL (≈ 1.04 µM) | 0.5 µg/mL (≈ 1.04 µM) | 0.5 µg/mL (≈ 1.04 µM) | 0.06 µg/mL (≈ 0.125 µM) | 0.12 µg/mL (≈ 0.25 µM) | MIC (Escherichia coli [20]): 0.5 µg/mL (≈ 1.04 µM); MIC (Klebsiella pneumoniae [23]): > 512 µg/mL; MIC (Escherichia coli [24]): 0.03 µg/mL (≈ 0.0624 µM)
3 | C[C@H]1[C@H](NC(=O)/C(=N\OC(C)(C)C(=O)O)c2csc(N)n2)C(=O)N1S(=O)(=O)O [AZTREONAM] | 0.06 µg/mL (≈ 0.138 µM) | 0.06 µg/mL (≈ 0.138 µM) | 0.06 µg/mL (≈ 0.138 µM) | 0.06 µg/mL (≈ 0.138 µM) | 0.06 µg/mL (≈ 0.138 µM) | 0.06 µg/mL (≈ 0.138 µM) | 0.06 µg/mL (≈ 0.138 µM) | 0.06 µg/mL (≈ 0.138 µM) | 0.06 µg/mL (≈ 0.138 µM) | 0.06 µg/mL (≈ 0.138 µM) | 0.06 µg/mL (≈ 0.138 µM) | 0.06 µg/mL (≈ 0.138 µM) | 0.06 µg/mL (≈ 0.138 µM) | < 0.12 µg/mL | 0.06 µg/mL (≈ 0.138 µM) | 0.06 µg/mL (≈ 0.138 µM) | 0.06 µg/mL (≈ 0.138 µM) | 0.06 µg/mL (≈ 0.138 µM) | 0.06 µg/mL (≈ 0.138 µM) | 0.06 µg/mL (≈ 0.138 µM) | MIC (Escherichia coli [21]): 0.06 µg/mL (≈ 0.138 µM)
4 | C[C@@H](O)[C@H]1C(=O)N2C(C(=O)O)=C(S[C@@H]3CN[C@H](C(=O)N(C)C)C3)[C@H](C)[C@H]12 [MEROPENEM] | 0.5 µg/mL (≈ 1.3 µM) | 0.12 µg/mL (≈ 0.313 µM) | 0.12 µg/mL (≈ 0.313 µM) | – | 0.094 µg/mL (≈ 0.245 µM) | 0.094 µg/mL (≈ 0.245 µM) | 0.094 µg/mL (≈ 0.245 µM) | 2 µg/mL (≈ 5.22 µM) | 0.12 µg/mL (≈ 0.313 µM) | 0.12 µg/mL (≈ 0.313 µM) | 0.5 µg/mL (≈ 1.3 µM) | 0.094 µg/mL (≈ 0.245 µM) | > 32 µg/mL | 0.12 µg/mL (≈ 0.313 µM) | 0.19 µg/mL (≈ 0.495 µM) | > 32 µg/mL | 0.5 µg/mL (≈ 1.3 µM) | 0.25 µg/mL (≈ 0.652 µM) | 0.19 µg/mL (≈ 0.495 µM) | 0.094 µg/mL (≈ 0.245 µM) | MIC (Providencia rettgeri): > 32 µg/mL; MIC (Citrobacter freundii): > 32 µg/mL; MIC (Escherichia coli [6]): 0.06 µg/mL (≈ 0.156 µM); MIC (Klebsiella pneumoniae [7]): > 32 µg/mL; MIC (Escherichia coli [9]): 24 µg/mL (≈ 62.6 µM); MIC (Enterobacter cloacae [11]): 0.5 µg/mL (≈ 1.3 µM); MIC (Klebsiella pneumoniae [13]): > 32 µg/mL; MIC (Escherichia coli [15]): 0.25 µg/mL (≈ 0.652 µM); MIC (Klebsiella pneumoniae [17]): 64 µg/mL (≈ 167 µM); MIC (Escherichia coli [20]): 0.5 µg/mL (≈ 1.3 µM); MIC (Escherichia coli [21]): 0.094 µg/mL (≈ 0.245 µM); MIC (Klebsiella pneumoniae [22]): 2 µg/mL (≈ 5.22 µM); MIC (Klebsiella pneumoniae [23]): 32 µg/mL (≈ 83.4 µM); MIC (Escherichia coli [24]): 0.06 µg/mL (≈ 0.156 µM); MIC (Enterobacter cloacae [28]): 0.75 µg/mL (≈ 1.96 µM); MIC (Klebsiella pneumoniae [33]): > 32 µg/mL
